SMARCA2 activ: SMARCA2 (BRM) function activators, primary screen, cell-based, luminescence, high throughput; MG213 cells, MMTV-luciferase reporter, dexamethasone, overnight; activation, % at 9.1 µM; 370,000 tested, 1% active; AID 652017, 2013; in the data active means activation above about 7.8%
ASAP1 inh: inhibitors of human ASAP1 ArfGAP activity, primary screen, biochemical, fluorescence polarization; Arf-GAP with SH3 domain, ANK repeat and PH domain-containing protein 1 (Homo sapiens), …; ASAP1-stimulated ARF1 GTP hydrolysis, GDP FP detection; inhibition, % at 16.5 µM; 360,000 tested, 0.19% active; AID 624377, 2012; in the data active means inhibition above about 25%
esBAF inh: Bmi1 luciferase reporter increase in mESCs, primary screen, esBAF inhibitor project, mouse ES cells, Bmi1 luciferase knock-in, single point | reporter increase, % at 12.5 µM | 24 h; 100% = twice the neutral-well signal | 350,000 tested, 2% active; in the data active means activation above about 40%;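 further: a rise in the Bmi1 reporter signal indicates esBAF inhibition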
ARFGAP1 inhibitor: inhibitors of rat ARFGAP1 GAP activity, primary screen, biochemical, fluorescence polarization, GDP tracer; inhibition, % at 16.5 µM; Arfgap1-stimulated ARF1 GTP hydrolysis, GDP FP detection; 360,000 tested, 0.26% active; ADP-ribosylation factor GTPase-activating protein 1 (Rattus norvegicus), Q62848; AID 651572, 2012;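 active means inhibition above a per-plate limit, mean inhibition of low control wells plus 3 SD, cut at about 25% in these data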
Target sequence (Q62848 1-136 limits assumed): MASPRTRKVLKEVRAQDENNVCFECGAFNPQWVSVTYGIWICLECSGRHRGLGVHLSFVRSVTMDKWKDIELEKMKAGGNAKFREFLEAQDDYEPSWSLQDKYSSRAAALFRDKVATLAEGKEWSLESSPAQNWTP
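Material: rat Arfgap1 GAP domain (His6, aa 1-136), purified enzyme. Also added: human ARF1(Δ1-17)-GTP substrate. Compound dosing: 16.5 µM single point, 1.26% DMSO. Timing: enzyme reaction 120 min at 25 °C after 20 min preincubation. Signal: GDP detection by fluorescence polarization. Read-out basis: percent inhibition of GAP-stimulated GDP formation, scaled between DMSO and no-Arfgap1 medians.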
Each line names hits and unclear results; the compound was inactive in the other large screens; ! = not confirmed by another sample. In the library only some 2.6% were active in any assay of this set; here they are far more common.

Nc1c(C(=O)c2ccc(Cl)cc2)sc2nc3c(cc12)CCC3	none (no result: esBAF inh)
Cc1ccc(S(=O)(=O)Nc2ccc3c(c2)C(=O)N([C@H](C)CO)C[C@H](C)[C@H](CN(C)S(=O)(=O)c2cn(C)cn2)OCCCC[C@H](C)O3)cc1	none (no result: SMARCA2 activ, ASAP1 inh, ARFGAP1 inhibitor)
Cc1cc(/C=C(/C#N)C(=O)Nc2ccccc2)c(C)n1-c1cccnc1	esBAF inh 44.3
CC(=O)c1ccc(N=Nc2ccc(C)cc2)cc1	none (no result: esBAF inh)
COc1ccc(NC(=O)/C=C/c2cccc(Br)c2)cn1	esBAF inh 67
CCOC(=O)c1cccc(NC(=O)c2cnc3ccccc3n2)c1	esBAF inh 53
CCOC(=O)/C(C#N)=C/Nc1ccccc1OC	esBAF inh 47.4
COc1ccc(C2CC(c3ccc4ccccc4c3)=NN2C(=O)CNC2CCCCC2)cc1 (configuration not stated)	none (no result: esBAF inh)
COCC1CCN(C(=O)c2cc(COc3cc(C)c(Cl)c(C)c3)on2)C1 (configuration not stated)	esBAF inh 64
COc1ccc(NC(=O)c2ccc3snnc3c2)cc1	esBAF inh 56.4
Cc1c2cnn(CC(=O)O)c(=O)c2c(C)n1Cc1ccccc1	none
Cc1ccc(NC(=O)Nc2ccccc2C(=O)NCc2ccccc2)cc1	esBAF inh 51
CC(C)c1ccc(CNc2ccc3c(c2)ncn3C)cc1	none
CCC(=O)Nc1nnc(/C=C/c2ccccc2)s1	esBAF inh 61
Cc1cccc(NC(=O)c2cc(-c3cc(Cl)ccc3O)n[nH]2)c1	esBAF inh 71 (no result: SMARCA2 activ, ASAP1 inh, ARFGAP1 inhibitor)
COc1ccc(S(=O)(=O)N(C)C[C@@H]2OCCCC[C@H](C)Oc3ccc(NS(C)(=O)=O)cc3C(=O)N([C@H](C)CO)C[C@H]2C)cc1	none (no result: SMARCA2 activ, ASAP1 inh, ARFGAP1 inhibitor)
O=c1cc(-c2ccc(O)cc2)oc2ccc(O)cc12	SMARCA2 activ 7.9
O=C(Nc1ccc(F)c(F)c1)c1ccccc1	esBAF inh 41.7
C[C@@H]1CN([C@H](C)CO)C(=O)c2cc(NC(=O)c3ccccc3)ccc2O[C@@H](C)CCCCO[C@@H]1CN(C)C(=O)Nc1cccc2ccccc12	none (no result: SMARCA2 activ, ASAP1 inh, ARFGAP1 inhibitor)
CNC[C@@H]1OCCCC[C@H](C)Oc2ccc(NS(=O)(=O)c3ccc(C)cc3)cc2C(=O)N([C@H](C)CO)C[C@H]1C	esBAF inh 55 (no result: SMARCA2 activ, ASAP1 inh, ARFGAP1 inhibitor)
O=C(C[C@H]1CC[C@@H]2[C@H](COC[C@H](O)CN2C(=O)c2ccc3c(c2)OCO3)O1)NCCN1CCCCC1	none (no result: SMARCA2 activ, ASAP1 inh, ARFGAP1 inhibitor)
O=C(NCc1ccccc1)[C@@H]1[C@@H](CO)[C@@H]2Cn3c(cccc3=O)[C@@H]2N1C(=O)C1CC1	none (no result: SMARCA2 activ, ASAP1 inh, ARFGAP1 inhibitor)
O=C(Nc1ccccc1)c1cc(C2CCCN(C(=O)CCc3ccccc3)C2)on1 (configuration not stated)	esBAF inh 64.3
COC(=O)Cn1ncc2c(C)n(Cc3ccccc3)c(C)c2c1=O	esBAF inh 52
COc1ccccc1OCC(=O)N/N=C1\CCCCc2ccccc21	none
C[C@H]1CCCCO[C@H](CN(C)C(=O)Nc2ccc(F)cc2)[C@@H](C)CN([C@@H](C)CO)C(=O)c2cc(NC(=O)Nc3ccc4c(c3)OCO4)ccc2O1	esBAF inh 51!
CCOc1ccc(N2C(=O)c3ccccc3C2=O)cc1	esBAF inh 43
COC(=O)C(=Cc1ccc(-c2ccsc2C(=O)OC)o1)C(=O)OC	SMARCA2 activ 7.9 (no result: esBAF inh)
O=C(Nc1ccccc1OC(=O)c1ccc(Cl)cc1)c1ccc(Cl)cc1	esBAF inh 65
C[C@@H]1CN([C@H](C)CO)S(=O)(=O)c2ccc(-c3cccc(C#N)c3)cc2O[C@@H]1CN(C)CC1CC1	none (no result: SMARCA2 activ, ASAP1 inh, ARFGAP1 inhibitor)
O=C(COC(=O)c1cccc(-n2cnnn2)c1)c1ccc(Br)cc1	esBAF inh 49
CN1C(=O)c2cc(NC(=O)Cc3ccccc3)ccc2OC[C@H]2O[C@@H](CC(=O)O)CC[C@@H]21	none (no result: SMARCA2 activ, ASAP1 inh, ARFGAP1 inhibitor)
Cc1cccc(N=[N+]([O-])c2cccc(C)n2)n1	esBAF inh 56.5
Cc1ccc(C(=O)C2Oc3ccccc3C3CC(c4ccc(C)cc4)=NN23)cc1 (configuration not stated)	none (no result: esBAF inh)
O=C(Nc1ccc2c(c1)OCO2)C1CCCN(S(=O)(=O)c2cccs2)C1 (configuration not stated)	none (no result: SMARCA2 activ, ASAP1 inh, ARFGAP1 inhibitor)
CCCC(=O)Nc1ccc2c(c1)Cc1ccccc1-2	esBAF inh 58
N#C/C(=C\c1ccc(OCc2ccccc2)cc1)C(=O)Nc1nc2c(s1)CCN(Cc1ccccc1)C2	none (no result: esBAF inh)
Cc1sc(NC(=O)C2CCCCC2C(=O)O)c(C(N)=O)c1-c1ccc(C(C)C)cc1 (configuration not stated)	esBAF inh 62
CO[C@H]1CN(C)C(=O)c2ccc(NC(=O)c3ccccc3F)cc2OC[C@H](C)N(C(C)=O)C[C@@H]1C	none (no result: SMARCA2 activ, ASAP1 inh, ARFGAP1 inhibitor)
Cc1ccc(Nc2nnns2)cc1	none (no result: esBAF inh)
Cc1cc2sc(NC(=O)c3ccco3)nc2cc1Cl	none
OC[C@@H]1CN(Cc2ccccc2)C[C@H](n2cnc3c(NCc4ccc(F)cc4)ncnc32)O1	esBAF inh 46.0
C[C@H](CO)N1C[C@H](C)[C@H](CN(C)Cc2ccncc2)OCCCC[C@H](C)Oc2ccc(NC(=O)Nc3ccc4c(c3)OCO4)cc2C1=O	esBAF inh 73.0 (no result: SMARCA2 activ, ASAP1 inh, ARFGAP1 inhibitor)
C[C@H](CO)N1C[C@H](C)[C@H](CN(C)C(=O)CN(C)C)Oc2ncc(C#Cc3cccnc3)cc2C1=O	none (no result: SMARCA2 activ, ASAP1 inh, ARFGAP1 inhibitor)
